We go through one compound from ChEMBL document CHEMBL4043182, “On the synthesis of quinone-based BODIPY hybrids: New insights on antitumor activity and mechanism of action in cancer cells” (Bioorg Med Chem Lett, 2017).

The test system of data set [1] is PC-3. Kind of data set: Induction of oxidative stress in human PC3 cells assessed as total intracellular thiol levels at 5 uM treated 24 hrs post NAC addition measured after 24 hrs by spectrophotometric analysis (reference value: 4.23 +/- 0.75 microg/mg). It counts as functional. An outline of the steps:
(§1)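 Cells were pretreated 24 h with 5 mM NAC, then exposed 24 h to test compound at 5 µM. Controls received 0.1% DMSO. Extracts were prepared by sonication and HClO4 precipitation, then neutralized with KOH. Total glutathione was read by DTNB/glutathione reductase/NADPH rate at 412 nm. GSSG was measured after 4-vinylpyridine (0.1%, 1 h, RT) and GSH derived by difference. Values are normalized to protein, triplicates, three independent runs.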

The subject of data set [2] is SF-295. Nature of the data set: Induction of oxidative stress in human SF295 cells assessed as GSH to GSSG ratio at 5 uM after 24 hrs by spectrophotometric analysis (reference value: 2.34 +/- 0.56 microg/mg). It counts as functional.
For data set [3], the system named is HCT-116. Kind of data set: Induction of lipid peroxidation in human HCT116 cells assessed as increase in MDA levels at 2.5 to 10 uM treated 24 hrs post NAC addition measured after 24 hrs by TBARS assay. It counts as functional, cell-based. An outline of the steps:
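TBARS: cells were exposed 24 h, with or without 24 h prior 5 mM NAC, and lysed in Tris-HCl. Lysate was heated with TCA/0.25 M HCl and 6.7 mg/mL TBA for 15 min at 100 °C, centrifuged, and read at 532 nm. Hydrolyzed tetramethoxypropane served as standard, with values normalized to protein. H2O2 (10 µM) was the positive control. Three independent experiments in triplicate; ANOVA/Tukey.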

Data set [4] relates to HCT-116. Nature of the data set: Induction of oxidative stress in human HCT116 cells assessed as total GSSG levels at 5 uM treated 24 hrs post NAC addition measured after 24 hrs by spectrophotometric analysis (reference value: 1.19 +/- 0.37 microg/mg). Type of data set: functional.
The subject of data set [5] is HCT-116. Nature of the data set: Induction of oxidative stress in human HCT116 cells assessed as GSH to GSSG ratio at 5 uM after 24 hrs by spectrophotometric analysis (reference value: 3.09 +/- 0.33 microg/mg). Type of data set: functional.
Data set [6] in a line: Drug uptake in mitochondria of human PC3 cells at 5 uM after 10 mins by MitoTracker Red dye-based confocal microscopic analysis. Type of data set: ADME, cell-based. As to conditions: pc-3, 10 min. The method, boiled down: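 PC3 cells were grown in DMEM with 10% FBS, antibiotics and 2 mM L-glutamine at 37 °C, 5% CO2. Cells were incubated with compound (5 µM) plus LysoTracker Red or MitoTracker Red for 10 min at 37 °C. Live cells were imaged in phenol red-free DMEM by confocal microscopy with a 40X oil objective, exciting at 488 nm (compound) and 543 nm (tracker dyes).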

Data set [7] relates to SF-295. Kind of data set: Induction of oxidative stress in human SF295 cells assessed as total GSH levels at 5 uM treated 24 hrs post NAC addition measured after 24 hrs by spectrophotometric analysis (reference value: 3.16 +/- 0.21 microg/mg). It counts as functional. An outline of the steps:
as §1

For data set [8], the system named is L929. Nature of the data set: Induction of oxidative stress in mouse L929 cells assessed as total GSSG levels at 5 uM treated 24 hrs post NAC addition measured after 24 hrs by spectrophotometric analysis (reference value: 1.05 +/- 0.33 microg/mg). Type of data set: cell-based. As to conditions: l929, 24 h.
Data set [9] is described as follows: Selective index, ratio of IC50 for mouse L929 cells to IC50 for human MDA-MB-435 cells. An outline of the steps: (§2)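 Selectivity index is the ratio of the IC50 in a non-cancer murine line (V79 or L929) to the IC50 in the cancer line. […] MTT was 0.5 mg/mL for 3 h, formazan dissolved in DMSO and read at 595 nm as % of control. IC50s were derived by nonlinear regression; triplicate, at least three repeats.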

Data set [10] deals with L929. Kind of data set: Cytotoxicity against mouse L929 cells after 24 hrs in absence of GSH-OEt by MTT assay. As to conditions: L929, 24 h. Type of data set: cell-based. The method, boiled down: (§3)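 24 h MTT exposure (0.04–40.92 µM in 0.1% DMSO), with or without co-treatment with GSH ethyl ester (15 mM) to gauge the ROS contribution. MTT was 0.5 mg/mL for 3 h, with formazan dissolved in DMSO and absorbance at 595 nm expressed as % of control. Triplicate, repeated at least three times.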

The test system of data set [11] is L929. Kind of data set: Cytotoxicity against mouse L929 cells after 24 hrs in presence of GSH-OEt by MTT assay. As to conditions: L929, 24 h. Type of data set: cell-based. The method, boiled down: as §3
A general note: Tetrazolium assays rely on reduction of a dye to a coloured formazan, in cell work by metabolically active cells.

Data set [12] relates to PC-3. Kind of data set: Geno-toxicity in human PC3 cells assessed as induction of DNA damage at 2.5 to 10 uM after 24 hrs in absence of NAC by alkaline comet assay. Type of data set: functional, cell-based. The method, boiled down: (§4)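 Alkaline comet assay after 24 h at 2.5, 5 and 10 µM, with or without 24 h pretreatment with 5 mM NAC. Cells were trypsinized and embedded in 0.75% low-melting agarose, then lysed at pH 10, 4 °C, ≥1 h. DNA was unwound 20 min at pH >13 and electrophoresed 20 min at 25 V, 300 mA (0.86 V/cm), then stained with ethidium bromide. 100 cells (2 slides) were scored in classes 0–4 for a damage index. Mean ± SEM, three independent experiments in triplicate.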

The test system of data set [13] is SF-295. Kind of data set: Induction of oxidative stress in human SF295 cells assessed as total GSH levels at 5 uM after 24 hrs by spectrophotometric analysis (reference value: 3.16 +/- 0.21 microg/mg). Type of data set: functional.
Data set [14] has as its system SF-295. Kind of data set: Geno-toxicity in human SF295 cells assessed as induction of DNA damage at 2.5 to 10 uM treated 24 hrs post NAC addition measured after 24 hrs by alkaline comet assay. It counts as functional, cell-based. The method, boiled down:
as §4

Data set [15] concerns PC-3. Nature of the data set: Induction of oxidative stress in human PC3 cells assessed as total GSH levels at 5 uM after 24 hrs by spectrophotometric analysis (reference value: 3.04 +/- 0.51 microg/mg). Type of data set: functional.
Data set [16] concerns HCT-116. Nature of the data set: Induction of oxidative stress in human HCT116 cells assessed as total intracellular thiol levels at 5 uM after 24 hrs by spectrophotometric analysis (reference value: 5.02 +/- 0.91 microg/mg). Type of data set: functional.
Data set [17] has as its system HCT-116. Kind of data set: Geno-toxicity in human HCT116 cells assessed as induction of DNA damage at 2.5 to 10 uM treated 24 hrs post NAC addition measured after 24 hrs by alkaline comet assay. It counts as functional, cell-based. An outline of the steps:
as §4

The test system of data set [18] is SF-295. Nature of the data set: Cytotoxicity against human SF295 cells after 24 hrs in presence of GSH-OEt by MTT assay. It counts as functional, cell-based. As to conditions: SF-295, 24 h. An outline of the steps:
as §3

Data set [19] deals with HCT-116. Nature of the data set: Induction of oxidative stress in human HCT116 cells assessed as total intracellular thiol levels at 5 uM treated 24 hrs post NAC addition measured after 24 hrs by spectrophotometric analysis (reference value: 5.02 +/- 0.91 microg/mg). Type of data set: functional.
Data set [20] can be described thus: Selective index, ratio of IC50 for chinese hamster V79 cells to IC50 for human MDA-MB-435 cells. The method, boiled down: as §2
Data set [21] has as its system L929. Kind of data set: Induction of oxidative stress in mouse L929 cells assessed as GSH to GSSG ratio at 5 uM after 24 hrs by spectrophotometric analysis (reference value: 3.55 +/- 0.51 microg/mg). It counts as cell-based. As to conditions: l929, 24 h.

The structures appear in SMILES notation. Active and inactive are the calls of the source. The rule behind the calls is not given here.

By IC50 is commonly meant the concentration needed to halve the response being measured. `CC1(C)OC2=C(C(=O)C(=O)c3ccccc32)C1n1cc(CNC2=[N+]3C(=C(c4ccccc4)c4ccc(Cl)n4[B-]3(F)F)C=C2)nn1` (stereo unspecified): the Activity in data set [1] is 4.26 µg/mg; in data set [2] it was 0.39 µg/mg; in [4], 1.38 µg/mg; in data set [5], 0.56 µg/mg; in data set [7], 3.47 µg/mg; in [8], 1.24 µg/mg. Also, the Activity in data set [13] was 1.31 µg/mg; in [15], 1.35 µg/mg; in [16] it was 3.81 µg/mg; in data set [19] it was 5.12 µg/mg; in [21], 0.33. In addition, the result in data set [3] was inactive. In addition, the Drug uptake result in data set [6] is reported as “Metabolite_Notdetected”. The Ratio IC50 in data set [9] is 1.1; in data set [20], 0.8. The results for the IC50 in data set [10], in [11] and in data set [18] were 5.91 µM, 12.4 µM and 9.81 µM, respectively. Further, the outcome in [12], in [14] and in data set [17] was Active.
